Screening results (PubChem BioAssay)
Sampled rows, rich in hits. Any-hit rate of the full collection: about 2.6%.
NadD block: inhibitors of S. aureus NadD, primary screen, biochemical, colorimetric, uHTS. purified NadD enzyme, colorimetric absorbance read-out. hit rate 0.78% among 360,000. Nicotinate-nucleotide adenylyltransferase NadD (Staphylococcus aureus N315). inhibition, % at 20 µM. AID 602399, 2012; in the data active = inhibition above about 26%
ABHD5 PLIN5 PPI: ABHD5-PLIN5 interaction inhibitors, primary screen, cell lysate, split luciferase complementation, luminescence. Perilipin-5 (Homo sapiens) + 1-acylglycerol-3-phosphate O-acyltransferase ABHD5 (Homo …. Split G. princeps luciferase complementation, 4 h. inhibition, % at 4 µM. hit rate 0.78% among 360,000;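 active = inhibition above the mean inhibition across every tested compound plus 3 SD, cut at about 22% in these data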
Target sequence (Q00G26 whole entry, looked up): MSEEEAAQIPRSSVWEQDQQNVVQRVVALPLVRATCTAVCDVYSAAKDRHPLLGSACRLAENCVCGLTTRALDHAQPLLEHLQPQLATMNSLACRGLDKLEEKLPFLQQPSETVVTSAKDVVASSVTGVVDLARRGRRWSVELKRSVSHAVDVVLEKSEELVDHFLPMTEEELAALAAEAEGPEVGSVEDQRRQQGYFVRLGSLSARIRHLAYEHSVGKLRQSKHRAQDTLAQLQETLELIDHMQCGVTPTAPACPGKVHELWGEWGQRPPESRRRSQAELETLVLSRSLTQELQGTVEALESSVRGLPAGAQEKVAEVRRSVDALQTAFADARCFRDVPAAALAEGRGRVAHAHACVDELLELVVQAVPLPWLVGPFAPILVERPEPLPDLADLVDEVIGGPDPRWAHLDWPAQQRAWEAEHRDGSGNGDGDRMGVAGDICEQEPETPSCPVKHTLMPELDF
Target sequence (Q8WTS1 whole entry, looked up): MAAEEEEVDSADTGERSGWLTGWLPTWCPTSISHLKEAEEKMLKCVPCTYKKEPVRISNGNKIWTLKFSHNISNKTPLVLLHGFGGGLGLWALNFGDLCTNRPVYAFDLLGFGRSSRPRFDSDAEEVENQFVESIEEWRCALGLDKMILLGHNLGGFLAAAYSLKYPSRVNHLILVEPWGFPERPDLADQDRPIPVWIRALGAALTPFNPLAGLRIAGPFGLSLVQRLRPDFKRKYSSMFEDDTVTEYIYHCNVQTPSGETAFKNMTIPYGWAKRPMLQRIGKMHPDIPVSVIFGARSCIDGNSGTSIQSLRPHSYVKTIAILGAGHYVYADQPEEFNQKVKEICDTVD
rCAG binder-1: binders of r(CAG) RNA repeats, primary screen, biochemical, fluorescence; r(CAG) RNA repeat, TO-PRO-1 dye displacement fluorescence; inhibition, % at 3 µM; hit rate 1.3% among 370,000; AID 651821, 2012;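 active = inhibition above the plate cutoff, the mean of all test compounds on that plate plus 3 SD, cut at about 35% in these data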;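 also: higher means more dye released from RNA so lower well fluorescence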
HCV core dimer: inhibitors of HCV core protein dimerization, primary screen, biochemical, TR-FRET, high-throughput. inhibition, % at 5 µM. TR-FRET GST/Flag-core106 dimerization, 1536-well. AID 1899, 2009. hit rate 0.33% among 300,000;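 active = inhibition above the mean of all tested compounds plus 3 SD, set per screening campaign, cut at about 45% in these data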
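assay system = GST-tagged and Flag-tagged HCV core protein residues 1-106 | controls = unlabelled core106 and no-GST-core106 wells | incubation = compound-protein-antibody incubation 4 h at 22.5 °C | probe or stimulus = Eu donor and XL665 acceptor anti-tag antibodies | read-out = % inhibition based on acceptor/donor emission ratio | signal = TR-FRET 671 and 617 nm emission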
rCAG bind conf: small molecules binding CAG repeat RNA – biochemical, fluorescence, confirmation | shares compounds with rCAG binder-1 | r(CAG) RNA repeat, TO-PRO-1 dye displacement fluorescence | inhibition, % at 3 µM | hit rate 70% among 4,300 | AID 652065, 2013;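 active = inhibition above a per-plate cutoff, the mean inhibition of sample wells plus 3 SD, cut at about 35% in these data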;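 also: loss of TO-PRO-1 fluorescence as compound displaces dye from 1x1 AA loop RNA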
DNA CAG counter: displacement of TO-PRO-1 from CAG DNA duplex, counter-screen for rCAG RNA repeat binder project, biochemical, fluorescence, TO-PRO-1 dye, d(CAG) DNA oligo; shares compounds with rCAG binder-1; d(CAG) DNA oligo TO-PRO-1 dye displacement; inhibition, % at 3 µM; hit rate 94% among 4,300;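 active = inhibition above its plate's cutoff, the mean test-well inhibition plus 3 SD, cut at about 4.8% in these data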;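 also: hits displace the dye from DNA and so lower well fluorescence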
DNA CAG DR: inhibitors of DNA CAG/GTC TO-PRO-1 complex, dose response, counter-screen for rCAG RNA repeat binder project, biochemical, fluorescence, TO-PRO-1 dye. shares compounds with rCAG binder-1. DNA CAG/GTC duplex TO-PRO-1 dye displacement fluorescence. IC50, µM. hit rate 20% among 250. AID 686960, 2013; in the data active = IC50 below about 10 µM
dCAG TOPRO ctr: TO-PRO-1 dye complex inhibitors on d(CAG) DNA, dose response, counter-screen, biochemical, fluorescence, late stage; shares compounds with rCAG binder-1; d(CAG) DNA duplex TO-PRO-1 dye displacement; IC50, µM; hit rate 80% among 30; AID 720649, 2013
rCAG binder-2: molecules binding r(CAG) RNA repeats, late stage dose response, late-stage follow-up, biochemical, fluorescence, dose response, powder samples; shares compounds with rCAG binder-1; r(CAG) RNA TO-PRO-1 dye displacement; IC50, µM; hit rate 100% among 30
Hits are given with their value; i = inactive; nt = no result given. Unless noted, no rule for the calls is given here.

SMILES	NadD block	ABHD5 PLIN5 PPI	rCAG binder-1	HCV core dimer	rCAG bind conf	DNA CAG counter	others
Cc1cc(/C=C2/C(=O)NN(c3ccccc3)C2=O)c(C)n1-c1ccc(O)cc1	i	i	i	i	nt	nt
CC(Oc1ccc(Cl)cc1)C(=O)Nc1ccc(S(=O)(=O)Nc2nccs2)cc1 (configuration not stated)	i	i	44	i	36	11
C[C@@H]1C=CCCO[C@]12C(=O)N(CC1CC1)c1cccc(Br)c12	nt	nt	i	nt	nt	nt
O=C(CCN1C(=O)/C(=C\C=C\c2ccccc2)SC1=S)Nc1ccc(C(=O)O)cc1	i	i	46	i	78	43
Cc1ccc(S(=O)(=O)N2[C@@H](c3ccccc3)C(C(=O)O)=CC[C@H]2c2ccc(Cl)c(Cl)c2)cc1	i	i	61	i	81	48
O=C(CCc1ccccc1)Nc1cc(NC(=O)CCc2ccccc2)cc(C(=O)O)c1	i	i	40	i	i	i
COC(=O)[C@]12C[C@H](CC(=O)NCc3cccs3)C(=O)N(CCc3ccc(OC)c(OC)c3)C1=C[C@H](C(C)(C)C)O[C@@H]2C	nt	nt	i	nt	nt	nt
CC1(C)CC(=O)C(C2C3=C(CC(C)(C)CC3=O)OC3=C2C(=O)CC(C)(C)C3)=C(O)C1	i	i	44	i	i	i
O=C1/C(=C/c2ccco2)SC(=S)N1c1cccnc1	i	i	65	nt	55	26
COc1ccc(C(=O)Nc2ccccc2C(=O)Nc2ccccc2C(=O)O)cc1	i	i	78	i	77	40
CCOc1ccccc1NC(=O)c1nc(S(=O)(=O)Cc2ccccc2)ncc1Cl	i	i	i	i	nt	nt
COc1cc(/C=C/C(=O)O)ccc1OS(=O)(=O)c1cc(C)ccc1C	i	i	i	i	nt	nt
COc1ccccc1CCC(=O)Nc1ccc(S(=O)(=O)Nc2nccs2)cc1	i	i	37	i	i	9.2
CCN1C(=O)CS/C1=N\S(=O)(=O)c1ccc(Cl)cc1	i	i	i	i	nt	nt
O=C(Nn1c(O)c(C=C2N=c3ccccc3=N2)sc1=S)c1ccccc1	i	i	51	i	i	9.6
Cc1[nH]n(-c2ccccc2)c(=O)c1C(c1cccc([N+](=O)[O-])c1)c1c(C)[nH]n(-c2ccccc2)c1=O	i	i	68	i	50	20
O=C(CNC(=O)c1ccc(-c2ccccc2)cc1)Nc1ccc(S(=O)(=O)Nc2ncccn2)cc1	i	i	38	i	i	10
N#CCSc1n[nH]c2nc3c(c(=O)n12)C1(CCCC1)Cc1ccccc1-3	i	i	50	i	55	18	DNA CAG DR=i
O=C(O)c1ccccc1NS(=O)(=O)c1ccc2ccccc2c1	i	i	39	i	i	6.1
Cc1noc(NS(=O)(=O)c2ccc(NC(=O)C(CC(C)C)N3C(=O)c4ccccc4C3=O)cc2)c1C (configuration not stated)	i	i	63	i	45	15
N#Cc1ccsc1NC(=O)CN1CCCCCC1	i	i	i	i	nt	nt
Cc1c(C(=O)NN)[nH]c2ccc([N+](=O)[O-])cc12	i	i	i	i	nt	nt
COc1ccccc1NS(=O)(=O)c1ccc(NC(=O)c2[nH]nc(OC)c2[N+](=O)[O-])cc1	i	i	47	nt	i	7.2
Cc1ccc(C(=O)Nn2c(O)c(C=C3N=c4ccccc4=N3)sc2=S)cc1	i	i	58	i	40	16
CCCn1c(SCC#N)nc2c(c1=O)C1(CCCC1)Cc1ccccc1-2	i	i	i	i	nt	nt
SMILES	NadD block	ABHD5 PLIN5 PPI	rCAG binder-1	HCV core dimer	rCAG bind conf	DNA CAG counter	others
O=C(O)c1cccc(-c2ccc(/C=N/NC(=O)C3COc4ccccc4O3)o2)c1 (configuration not stated)	i	i	i	i	nt	nt
C[C@@H]1CN([C@H](C)CO)S(=O)(=O)c2ccc(C#Cc3cccc(F)c3)cc2O[C@@H]1CN(C)C(=O)CN1CCOCC1	i	i	i	nt	nt	nt
O=C1Nc2ccc3sc4ccccc4c3c2C1=O	i	i	36	i	i	14
COc1ccc(OC)c(NC(=O)CNC(=O)Cn2cnc3sc(C)cc3c2=O)c1	i	i	i	i	nt	nt
O=C(CSC1=NS(=O)(=O)c2cc(Cl)ccc2N1)Nc1ccccc1F	i	i	59	i	i	6.8
O=C(O)CC/C(=C\c1ccc(N2CCCC2)c([N+](=O)[O-])c1)c1nc2ccccc2s1	i	i	70	i	89	53
CC1=C(C#N)c2nc(N)c(C#N)c(C)c2/C1=C\c1ccc(-c2ccccc2C(=O)O)o1	i	i	46	nt	69	32	DNA CAG DR=i;dCAG TOPRO ctr=2.8;rCAG binder-2=1.1
COc1cc(NC(=O)CSc2ncnc3sc4c(c23)CCCC4)c(C(=O)O)cc1OC	i	i	67	i	53	17
CC1(C)CC(=O)C2=C(C1)c1c(ccc3ccccc13)NC2c1ccc(C(=O)O)cc1 (configuration not stated)	i	i	i	i	nt	nt
CCCc1c(OCCCOc2ccc(OCC(=O)O)cc2)ccc(C(C)=O)c1O	i	i	61	i	51	16
COc1ccc(-c2nc3cc(C)c(Br)c(C)n3c2Cc2cccc(F)c2)cc1OC	i	i	i	nt	nt	nt
O=C(CCc1ccccc1)Nc1cc2c3c(c1)CCC(=O)N3CCC2	i	i	42	i	i	i
CC12C=CC(C)(C3C(=O)NC(=O)C31)C1C3C(=O)NC(=O)C3C12 (configuration not stated)	nt	nt	i	nt	nt	nt
O=C(O)c1cc(-c2ccc(Cl)c(Cl)c2)n(-c2ccccc2)n1	i	i	41	i	i	i
COc1ccc(CN(Cc2ccc(C(=O)O)cc2)C(=S)Nc2cc(C)cc(C)c2)cc1OC	i	i	i	i	nt	nt
Cn1c(C(=O)O)c(CC(=O)Nc2ccccc2F)c2ccccc21	i	i	i	i	nt	nt
Cc1ccc(-c2csc(NC(=S)NC(=O)/C=C/c3ccco3)n2)cc1	i	i	38	i	i	11
